≈ marks a conversion by molar mass, not a printed value.
What was measured:
[1] = system: Mycobacterium tuberculosis; test: Antimicrobial activity against Mycobacterium tuberculosis at 6.25 ug/mL after 20 hrs by broth microdilution method; assay type: functional
[2] = Cytotoxicity against RPMI 8226/s cells; assay type: functional, cell-based; details: Homo sapiens, RPMI8226/S
Procedure, shortened: (§1)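 Fluorometric microculture cytotoxicity assay (FMCA) read-out; IC50 values reported.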

[3] = system: ACHN; test: Cytotoxicity against ACHN cells; assay type: functional, cell-based; details: Homo sapiens; procedure, shortened: as §1
[4] = system: Staphylococcus aureus; test: Antibacterial activity against Staphylococcus aureus ATCC 25923 after 20 hrs by broth microdilution method; assay type: functional
Procedure, shortened: (§2)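 Strains grown 24 h at 35 °C on tryptone-soya agar. Colonies suspended in saline to 0.5 McFarland, then diluted 1:10 in Mueller-Hinton broth (~10⁷ CFU/mL). Inoculum added to twofold dilutions in broth (final 0.125–32 µg/mL) in triplicate. Incubated aerobically at 35 °C for 20 h. MIC is the lowest concentration giving complete growth inhibition. Repeated at least once; gentamycin/streptomycin served as QC.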

[5] = system: Mycobacterium tuberculosis; test: Antimicrobial activity against Mycobacterium tuberculosis after 20 hrs by broth microdilution method; assay type: functional
[6] = system: Escherichia coli; test: Antibacterial activity against Escherichia coli ATCC 25922 after 20 hrs by broth microdilution method; assay type: functional; details: ATCC 25922, 20 h; procedure, shortened: as §2
[7] = system: U-937/GTB; test: Cytotoxicity against U937 GTB cells; assay type: functional, cell-based; details: Homo sapiens; procedure, shortened: as §1
[8] = Cytotoxicity against CEM/s cells; assay type: functional, cell-based; details: Homo sapiens; procedure, shortened: as §1

Compound	inhibition at 6.25 µg/mL [1]	IC50 [2]	IC50 [3]	MIC ([4]; ATCC 25923, 20 h)	MIC [5]	MIC [6]	IC50 [7]	IC50 [8]	MIC [4]
C/N=c1\ncn(C)c2ncn(C/C=C(\C)CC/C=C(\C)CC/C=C(\C)CCC=C(C)C)c12	94%	> 80 µM	> 80 µM	3 µg/mL (≈ 6.89 µM)	3.13 µg/mL (≈ 7.18 µM)	16 µg/mL (≈ 36.7 µM)	> 80 µM	> 80 µM	
Cn1c[n+](Cc2ccccc2)c2/c(=N/OCc3ccccc3)[nH]cnc21	0%								
CO/N=c1\[nH]cnc2c1[n+](C/C=C(\C)CC/C=C(\C)CC/C=C(\C)CCC=C(C)C)cn2C(C)C	100%	0.886 µM	2.45 µM		1.56 µg/mL		1.1 µM	2.05 µM	
CC(C)=CCC/C(C)=C/CC/C(C)=C/CC/C(C)=C/C[n+]1cnc2c(ncn2C)c1N.[Br-]	72%	18.6 µM	> 80 µM	8 µg/mL		> 32 µg/mL	39.4 µM	20.8 µM	
CO/N=c1\[nH]cnc2c1[n+](C/C=C(\C)CC/C=C(\C)CC/C=C(\C)CCC=C(C)C)cn2C(c1ccccc1)c1ccccc1	99%	2.6 µM	4.75 µM	8 µg/mL	3.13 µg/mL	> 32 µg/mL	1.97 µM	3.54 µM	
Cn1cc[n+](Cc2ccccc2)c1	19%								
GENTAMICIN									0.1 µg/mL
C/C(=C\C[n+]1cn(C)c2nc[nH]/c(=N\OCc3ccccc3)c21)CCCC(C)CCCC(C)CCCC(C)C (stereo unspecified)	72%	7.07 µM	20.5 µM	> 32 µg/mL		> 32 µg/mL	10.8 µM	6.3 µM	
CC(=O)O[C@H]1C(=O)[C@@]2(C)[C@H]([C@H](OC(=O)c3ccccc3)[C@]3(O)C[C@H](OC(=O)[C@H](O)[C@@H](NC(=O)c4ccccc4)c4ccccc4)C(C)=C1C3(C)C)[C@]1(OC(C)=O)CO[C@@H]1C[C@@H]2O [PACLITAXEL]		0.007 µM	31.5 µM				0.0059 µM	0.007 µM	
CC(C)=CCC/C(C)=C/CC/C(C)=C/C[n+]1cn(C)c2ncnc(N)c21.[Cl-]	13%	> 80 µM	> 80 µM	> 32 µg/mL		> 32 µg/mL	> 80 µM	> 80 µM	
CC(C)=CCC/C(C)=C/CC/C(C)=C/CC/C(C)=C/C[n+]1cn(CCC#N)c2nc[nH]/c(=N\OCc3ccccc3)c21	86%	9.46 µM	38.9 µM	> 32 µg/mL		> 32 µg/mL	24.2 µM	19.1 µM	
Cn1c[n+](Cc2ccccc2)c2ccccc21	19%								
CO/N=c1\[nH]cnc2c1[n+](Cc1ccccc1)cn2C	4%	> 80 µM	> 80 µM	> 32 µg/mL		> 32 µg/mL	> 80 µM	> 80 µM	
CC(C)=CCC/C(C)=C\CC/C(C)=C/C[n+]1cn(C)c2ncnc(N)c21.[Cl-]	8%			32 µg/mL		> 32 µg/mL			
CC(C)=CCC/C(C)=C/CC/C(C)=C/CC/C(C)=C/C[n+]1cn(C(c2ccccc2)c2ccccc2)c2nc[nH]/c(=N\OCc3ccccc3)c21	78%	59 µM	17.2 µM	8 µg/mL		> 32 µg/mL	4.24 µM	9.11 µM	
CO/N=c1\[nH]cnc2c1[n+](C/C=C(\C)CCC=C(C)C)cn2C		18.4 µM	> 80 µM	> 32 µg/mL		> 32 µg/mL	17.5 µM	27.4 µM	

Compound	inhibition at 6.25 µg/mL [1]	IC50 [2]	IC50 [3]	MIC ([4]; ATCC 25923, 20 h)	MIC [5]	MIC [6]	IC50 [7]	IC50 [8]	MIC [4]
COc1cccc2c1C(=O)c1c(O)c3c(c(O)c1C2=O)C[C@@](O)(C(=O)CO)C[C@@H]3O[C@H]1C[C@H](N)[C@H](O)[C@H](C)O1 [DOXORUBICIN]		0.13 µM	14.2 µM				0.11 µM	0.18 µM	
C=CC[n+]1cn(C)c2nc[nH]/c(=N\OC)c21		> 80 µM	> 80 µM	> 32 µg/mL		> 32 µg/mL	> 80 µM	> 80 µM	
CC(C)=CCC/C(C)=C/CC/C(C)=C/CC/C(C)=C/Cn1cnc2ncnc(Cl)c21	33%	5.2 µM	6.75 µM	> 32 µg/mL		> 32 µg/mL	5.07 µM	6.79 µM	
Cn1c[n+](Cc2ccccc2)c2/c(=N/OC(C)(C)C)[nH]cnc21	53%								
CC(C)=CCC/C(C)=C/CC/C(C)=C/CC/C(C)=C/Cn1cnc2nc[nH]/c(=N\OCc3ccccc3)c21	40%	10.9 µM	27.4 µM	> 32 µg/mL		> 32 µg/mL	11.2 µM	20.4 µM	
CO/N=c1\[nH]cnc2c1[n+](C/C=C(\C)CC/C=C(\C)CCC1CCCCC1)cn2C				6 µg/mL		16 µg/mL			
Cn1cnc(=N)c2c1ncn2Cc1ccccc1	0%								
C=CCn1c[n+](C/C=C(\C)CC/C=C(\C)CC/C=C(\C)CCC=C(C)C)c2/c(=N/OC)[nH]cnc21	100%	1.25 µM	4.61 µM	> 32 µg/mL	3.13 µg/mL	> 32 µg/mL	1.39 µM	2.94 µM	
CC(C)=CCC/C(C)=C/CC/C(C)=C/CC/C(C)=C/Cn1cnc2c1C(=N)NCN2C	99%	18.2 µM	> 80 µM	8 µg/mL (≈ 18.9 µM)		16 µg/mL (≈ 37.8 µM)	> 80 µM	21.7 µM	
CO/N=c1\[nH]cnc2c1[n+](C/C=C(\C)CCCC(C)CCCC(C)CCCC(C)C)cn2C (stereo unspecified)	56%	3.75 µM	16.9 µM	> 32 µg/mL		> 32 µg/mL	5.4 µM	7.92 µM	
CO[C@H]1/C=C/O[C@@]2(C)Oc3c(C)c(O)c4c(O)c(c(/C=N/N5CCN(C)CC5)c(O)c4c3C2=O)NC(=O)/C(C)=C\C=C\[C@H](C)[C@H](O)[C@@H](C)[C@@H](O)[C@@H](C)[C@H](OC(C)=O)[C@@H]1C [RIFAMPIN]					0.25 µg/mL (≈ 0.304 µM)				
CO/N=c1\[nH]cnc2c1[n+](C/C=C(\C)CC/C=C(\C)CC/C=C(\C)CCC=C(C)C)cn2CCC#N	100%	3.96 µM	11.4 µM	4 µg/mL	> 6.25 µg/mL	> 32 µg/mL	3.33 µM	5.36 µM	
C/C(=C\C[n+]1cn(C)c2ncnc(N)c21)CCCC(C)CCCC(C)CCCC(C)C (stereo unspecified)	99%	2.41 µM	11.3 µM	4 µg/mL	6.25 µg/mL	> 32 µg/mL	3.18 µM	5.82 µM	
CO/N=c1\[nH]cnc2ncn(C/C=C(\C)CC/C=C(\C)CC/C=C(\C)CCC=C(C)C)c12	74%	3 µM	18.1 µM	> 32 µg/mL		> 32 µg/mL	3.31 µM	5.69 µM	
CO/N=c1\[nH]cnc2c1[n+](C/C=C(\C)CC/C=C(\C)CC/C=C(\C)CCC=C(C)C)cn2Cc1ccccc1	99%	1.04 µM	3.4 µM	> 32 µg/mL	1.56 µg/mL	> 32 µg/mL	1.07 µM	2.24 µM	
Cn1cnc2c(N)[n+](Cc3ccccc3)cnc21.[Br-]	0%			> 32 µg/mL		> 32 µg/mL			
